Assay [1] concerns Mus musculus. Kind of assay: In vivo antitumor activity against P388 mouse leukemia and minimum affective dose (MED) which produced a T/C greater than the threshold value of 125 was reported. Format: functional. To be noted: read-out: MED. The procedure, abridged:
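P388 leukemia cells implanted intraperitoneally in mice. Drug given ip once daily for 9 days (QD1 × 9). T/C = median survival time of treated animals / median survival time of untreated controls × 100. Minimum effective dose is the lowest dose (mg/kg) giving T/C above the threshold of 125. Reported dose levels are those with the highest T/C.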

Assay [2] deals with Mus musculus. Kind of assay: In vivo antitumor activity against P388 mouse leukemia expressed as T/C (median survival time of treated animals / median survival time of untreated controls x 100) at a dose of 0.5 mg/kg. It is filed as functional. The method in brief:
(§1)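 P388 leukemia implanted ip in mice, with ip dosing on a QD1 × 9 schedule. Read-out is T/C = median survival of treated animals / median survival of untreated controls × 100. Activity requires duplicate tests giving T/C ≥120%.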

Assay [3] deals with Mus musculus. Kind of assay: In vivo antitumor activity against P388 mouse leukemia expressed as T/C (median survival time of treated animals / median survival time of untreated controls x 100) at a dose of 3.12 mg/kg. It is filed as functional. The method in brief:
as §1

The test system of assay [4] is Mus musculus. Kind of assay: In vivo antitumor activity against P388 mouse leukemia expressed as T/C (median survival time of treated animals / median survival time of untreated controls x 100) at a dose of 0.94 mg/kg. Format: functional. The procedure, abridged:
as §1

Assay [5] addresses Tubulin beta chain (Bos taurus) (UniProt Q6B856). To be noted: at 25 µM.
The subject of assay [6] is Mus musculus. Kind of assay: In vivo antitumor activity against P388 mouse leukemia expressed as T/C (median survival time of treated animals / median survival time of untreated controls x 100) at a dose of 12.5 mg/kg. It is filed as functional. The method in brief:
as §1

Assay [7] relates to Mus musculus. Kind of assay: In vivo antitumor activity against P388 mouse leukemia expressed as T/C (median survival time of treated animals / median survival time of untreated controls x 100) at a dose of 0.32 mg/kg. Format: functional. The procedure, abridged: as §1
The test system of assay [8] is Mus musculus. Kind of assay: In vivo antitumor activity against P388 mouse leukemia expressed as T/C (median survival time of treated animals / median survival time of untreated controls x 100) at a dose of 0.18 mg/kg. It is filed as functional. The procedure, abridged:
as §1

A value given as a limit tells only on which side of the number the result lay.

Chain of Tubulin beta chain (Bos taurus) (Q6B856 whole entry): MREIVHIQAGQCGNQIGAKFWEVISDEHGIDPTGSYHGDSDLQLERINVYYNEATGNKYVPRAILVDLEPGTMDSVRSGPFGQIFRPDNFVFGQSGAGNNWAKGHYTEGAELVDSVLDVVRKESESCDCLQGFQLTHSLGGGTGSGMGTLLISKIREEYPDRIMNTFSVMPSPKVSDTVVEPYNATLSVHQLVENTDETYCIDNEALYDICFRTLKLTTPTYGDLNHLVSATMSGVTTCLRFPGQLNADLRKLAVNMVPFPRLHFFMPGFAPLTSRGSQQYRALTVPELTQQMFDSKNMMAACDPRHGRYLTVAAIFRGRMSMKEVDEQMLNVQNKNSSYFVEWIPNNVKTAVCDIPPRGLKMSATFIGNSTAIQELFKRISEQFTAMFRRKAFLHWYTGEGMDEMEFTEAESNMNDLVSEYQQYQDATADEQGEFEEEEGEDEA

For `COc1cc2c(c(OC)c1OC)-c1ccc(OC)c(=O)cc1[C@@H](NC(C)=O)CC2` [COLCHICINE], the minimal effective dose with Mus musculus [1] was determined as 0.06 mg/kg. The T/C in the assay with Mus musculus [2] was found to be 245.

On to `CCN(CC)c1ccc2c(cc1=O)[C@@H](NC(C)=O)CCc1cc(OC)c(OC)c(OC)c1-2`, for which the minimal effective dose in the assay on Mus musculus [1] stood at 0.39 mg/kg. Further, in the assay with Mus musculus [3], the T/C turned out to be 216.

With `COc1c2c(cc3c1-c1ccc(OC)c(=O)cc1[C@@H](NC(C)=O)CC3)OCO2`, in the assay with Mus musculus [1], the minimal effective dose was more than 0.4 mg/kg. The same compound showed a T/C in the assay on Mus musculus [4] of 166.

Turning to `COc1c2c(cc3c1-c1cccc(=O)cc1[C@@H](NC(C)=O)CC3)OCO2`, in assay [5], the Tubulin binding was determined as 0%.

Turning to `COc1cc2c(c(OC)c1OC)-c1ccc(SCc3ccccc3)c(=O)cc1[C@@H](NC(C)=O)CC2`, in the assay with Mus musculus [1], the minimal effective dose came out at 3.12 mg/kg. Further, the T/C with Mus musculus [6] is 214.

In turn, `COc1cc2c(c(OC(C)=O)c1OC)-c1cccc(=O)cc1[C@@H](NC(C)=O)CC2` came in with a Tubulin binding in assay [5] of 0%.

The compound `COc1cc2c(c(OC)c1O)-c1cccc(=O)cc1[C@@H](NC(C)=O)CC2` came in with a Tubulin binding in assay [5] of 26%.

Turning to `CNc1ccc2c(cc1=O)[C@@H](NC(C)=O)CCc1cc(OC)c(OC)c(OC)c1-2`, the minimal effective dose in the assay with Mus musculus [1] stood at 0.04 mg/kg. In the assay on Mus musculus [7], this compound came in with a T/C of 166.

Consider `COc1cc2c(c(OC)c1OC)-c1ccc(SC)c(=O)cc1[C@@H](NC(C)=O)CC2` [THIOCOLCHICINE], for which the minimal effective dose in the assay with Mus musculus [1] was 0.05 mg/kg. Also, the T/C in the assay with Mus musculus [8] is reported as 193.

In turn, `COc1cc2c(c(O)c1OC)-c1cccc(=O)cc1[C@@H](NC(C)=O)CC2` registered a Tubulin binding in assay [5] of 0%.
